Assay results pooled from the literature.

CCOC(=O)c1c(NCc2ccc(SC)cc2)c2cccc(C)c2[nH]c1=O
CC50 (FRT; cell growth or viability, MTS; 48 h): 91.6 µM

CN1CCCCC1Cn1cc(C(=O)c2cc([N+](=O)[O-])ccc2I)c2ccccc21 (racemic)
Tmax (mouse, brain; intravenous, 25 mg/kg): 15 min

N=C(N)NCCC[C@@H](NC(=O)[C@@H](N)Cc1ccccc1)C(=O)N[C@@H](Cc1ccccc1)C(=O)N[C@@H](CCCCN)C(N)=O
Cmax (human, plasma; subcutaneous, 25 mg, patients): 973 ng/mL

O=C(NCc1ccc(F)cc1)c1cccc(Nc2ccc(-c3ccccc3)nn2)c1
CC50 (FRT; cell growth or viability, MTS; 48 h): > 100 µM

c1cc([C@H]2CC[C@]3(CC2)OO[C@]2(O3)C3CC4CC(C3)CC2C4)ccc1OCCN1CCOCC1
Cmax (human, plasma; oral, 1200 mg, patients): 1500 ng/mL

N=c1c2c(-c3ccccc3)c(-c3ccccc3)n(Cc3ccccc3)c2ncn1[C@H]1CC[C@H](O)CC1
bioavailability (male cynomolgus monkey, plasma; oral, 1 mg/kg, single dose): > 80%

Cc1ncc2n1-c1ccc(Cl)cc1C(c1ccccc1F)=NC2
Cmax (human, plasma; oral, 2 mg): 10.3 ng/mL

CC[C@H](C)[C@H](NC(=O)[C@H](CC(C)C)NC(=O)[C@H](Cc1c[nH]c2ccccc12)NC(=O)[C@H](CCC(N)=O)NC(=O)[C@@H](NC(=O)[C@H](Cc1ccccc1)NC(=O)[C@H](C)NC(=O)[C@H](CCCCNC(=O)COCCOCCNC(=O)COCCOCCNC(=O)CC[C@H](NC(=O)CCCCCCCCCCCCCCCCCCC(=O)O)C(=O)O)NC(=O)[C@H](CCC(N)=O)NC(=O)[C@H](C)NC(=O)[C@@H](NC(=O)[C@H](CCCCN)NC(=O)[C@H](CC(=O)O)NC(=O)[C@H](CC(C)C)NC(=O)C(C)(C)NC(=O)[C@@H](NC(=O)[C@H](CO)NC(=O)[C@H](Cc1ccc(O)cc1)NC(=O)[C@H](CC(=O)O)NC(=O)[C@H](CO)NC(=O)[C@@H](NC(=O)[C@H](Cc1ccccc1)NC(=O)[C@@H](NC(=O)CNC(=O)[C@H](CCC(=O)O)NC(=O)C(C)(C)NC(=O)[C@@H](N)Cc1ccc(O)cc1)[C@@H](C)O)[C@@H](C)O)[C@@H](C)CC)[C@@H](C)CC)C(C)C)C(=O)N[C@@H](C)C(=O)NCC(=O)NCC(=O)N1CCC[C@H]1C(=O)N[C@@H](CO)C(=O)N[C@@H](CO)C(=O)NCC(=O)N[C@@H](C)C(=O)N1CCC[C@H]1C(=O)N1CCC[C@H]1C(=O)N1CCC[C@H]1C(=O)N[C@@H](CO)C(N)=O
Cmax (human, plasma; subcutaneous, 1.5 mg, multiple doses, healthy volunteers): 198 ng/mL

COc1ccc2c(c1)[C@]13CCCC[C@@H]1[C@H](C2)N(C)CC3
efflux ratio (Caco-2; 10 µM, pH 6.5): 2
